According to PubChem BioAssay:
Active and inactive are the calls of the source.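 How the source made its calls, unless noted: active means viability at or under a set limit in both replicates, limit being median viability minus 3 SD (cut at about 48% in these data, passing the limit was not always enough); inconclusive means at or under the limit in just one replicate; inactive means at or above the limit in both replicates.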

Columns and labels:
[1] = SK-BR-3 cell growth inhibitors, pilot screen, 24 h, human (AID 572;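 active means viability at or below 10% of carrier control in both of two separate runs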;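 further: compound exposure lasted between 18 and 24 h rather than exactly 24 h; 100% = carrier-treated control wells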); conditions: SK-BR-3 viability, CellTiter-Glo luminescence, at 10 µM, stronger effect = lower value
[2] = HUVEC growth inhibition – cell-based, human, primary screen (AID 575;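 active means viability at or below 30% in both replicate assays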;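 further: 100% = median of untreated cell wells with 0.1% DMSO on each plate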); conditions: HUVEC proliferation, CellTiter-Glo luminescence, 72 h; at 10 µM; stronger effect = lower value
How it was run: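 Material: primary human umbilical vein endothelial cells / Schedule: 72 h exposure, 37 °C, 5% CO2, 30 min RT equilibration / Signal: ATP-based CellTiter-Glo luminescent read / Read-out basis: percent of median DMSO-control luminescence / Control set: 32 DMSO-only cell-control wells (high), 32 MePR drug-control wells (low) per plate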

[3] = growth inhibitors of H69AR lung tumor, primary screen, human, duplicate replicates (AID 580); conditions: H69AR lung tumor cells viability, ATP luminescence, 72 h; at 10 µM; stronger effect = lower value;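 further: 100% = mean luminescence of untreated wells and 0% = no signal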
[4] = reversal of MRP1-mediated doxorubicin resistance, pilot screen, H69AR cells, doxorubicin co-treatment (AID 601;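 active means viability loss from added drug above about 55%, and viability with drug at most 40%, in both replicates, limit read from the data, passing the limit was not always enough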); conditions: CellTiter-Glo, 72 h, at 10 µM; for differential viability (reversal): stronger effect = higher value
[5] = 384-well plate pilot, post-Golgi transport modulator project, inhibition of yeast transport mutant growth (AID 636; in the data active means inhibition above about 31%); conditions: absorbance 615 nm, about 18 h, stronger effect = higher value
[6] = growth suppression of yeast trafficking mutant, preliminary HTS, modulators of trafficking downstream of Golgi apparatus project, 1536-format plate, OD 615 nm (AID 637; in the data active means inhibition above about 30%); conditions: yeast transport mutant growth, absorbance 615 nm, 18 h; stronger effect = higher value
[7] = H69AR cells + 2 uM doxorubicin, measured here: viability with 2 uM doxorubicin, stronger effect = lower value
[8] = H69AR cells, compound alone cytotoxicity

SMILES | viability [1] | viability [2] | viability [3] | differential viability (reversal) ([4]; H69AR cells + 2 uM doxorubicin) | viability [4, 7] [%] | viability [4, 8] [%] | inhibition [5] | inhibition [6]
COCCn1c(Sc2nc(C)cs2)nc2c1c(=O)[nH]c(=O)n2C | 85% (inactive) | 106% (inactive) | 101% (inactive) | 4.51% (inactive) | 96.6 | 101 | -5.07% (inactive) | 3.45% (inactive)
O=C(CSCc1cccs1)N1CCCC1 | 115% (inactive) | 93.6% (inactive) | 104% (inactive) | 13.8% (inactive) | 90.6 | 104 | -0.91% (inactive) | 5.41% (inactive)
COc1ccc(N2C(=O)C(Cl)=C(N3CCCC3)C2=O)cc1 | 97% (inactive) | 86.1% (inactive) | 94.7% (inactive) | 9.9% (inactive) | 84.8 | 94.7 | -6.08% (inactive) | -6.18% (inactive)
CCOC(=O)Cn1nnnc1CN(Cc1ccc(OC)cc1)Cc1cc2cc(C)ccc2[nH]c1=O | 101% (inactive) | 101% (inactive) | 94.3% (inactive) | -0.605% (inactive) | 94.9 | 94.3 | -1.33% (inactive) | 4.55% (inactive)
O=c1c2cnn(-c3ccccc3)c2ncn1/N=C/c1ccncc1 | 125% (inactive) | 108% (inactive) | 101% (inactive) | 18.9% (inactive) | 82.2 | 101 | -5.07% (inactive) | -4.91% (inactive)
COC(=O)c1cccc(S(=O)(=O)N2CCC(C)CC2)c1 | 100% (inactive) | 105% (inactive) | 93.8% (inactive) | -4.31% (inactive) | 98.1 | 93.8 | 0.52% (inactive) | -3.44% (inactive)
CC(=O)Oc1cccc2c1C(=O)c1c(OC(C)=O)cc(C(=O)O)cc1C2=O | 90% (inactive) | 60.2% (inactive) | 86.7% (inactive) | 0.27% (inactive) | 86.4 | 86.7 | 4.16% (inactive) | 7.17% (inactive)
Cc1noc(NS(=O)(=O)c2ccc(N)cc2)c1C | 97% (inactive) | 91% (inactive) | 105% (inactive) | 15.7% (inactive) | 89.1 | 105 | 2.34% (inactive) | -1.5% (inactive)
CC1(C)CC(=O)C(CC(=O)NC(=O)NCc2ccccc2)=C(O)C1 | 114% (inactive) | 81.9% (inactive) | 105% (inactive) | 9.89% (inactive) | 94.7 | 105 | -4.52% (inactive) | -10% (inactive)
CCOCCn1c(CN2CCC(Cc3ccccc3)CC2)nc2c1c(=O)n(C)c(=O)n2C | 61% (inactive) | 89.7% (inactive) | 87.7% (inactive) | 29.8% (inactive) | 58 | 87.7 | -8.22% (inactive) | 3.55% (inactive)
COc1cccc(NC(=O)c2ccccc2NS(C)(=O)=O)c1 | 86% (inactive) | 91.8% (inactive) | 91.9% (inactive) | 4.45% (inactive) | 87.5 | 91.9 | -5.89% (inactive) | -3.45% (inactive)
O=C(Nc1ccc(N2CCOCC2)c(Cl)c1)c1ccc(Br)o1 | 91% (inactive) | 65.5% (inactive) | 20% (active) | -12.4% (inactive) | 32.4 | 20 | -3.7% (inactive) | 5.81% (inactive)
CC(Cc1ccc(O)c(O)c1)C(C)Cc1ccc(O)c(O)c1 (configuration not stated) | 87% (inactive) | 22.3% (active) | 77.4% (inactive) | -1.66% (inactive) | 79.1 | 77.4 | -5.45% (inactive) | -6.33% (inactive)
CC(C)N(Cc1nc(-c2ccc(Cl)cc2)no1)C(=O)CN(C)S(=O)(=O)c1ccc(Cl)cc1 | 95% (inactive) | 66.3% (inactive) | 78.7% (inactive) | -7.31% (inactive) | 86.1 | 78.7 | -0.68% (inactive) | 1.29% (inactive)
COC(=O)Cn1cnc2sc(C)c(S(=O)(=O)N3CCC(C)CC3)c2c1=O | 85% (inactive) | 98.4% (inactive) | 91.3% (inactive) | -5.84% (inactive) | 97.1 | 91.3 | -1.64% (inactive) | -0.91% (inactive)
O=C(NCC(F)(F)F)Nc1cccnc1 | 82% (inactive) | 92.8% (inactive) | 99.6% (inactive) | 6% (inactive) | 93.6 | 99.6 | -4.19% (inactive) | -4% (inactive)
C[C@]12CC[C@@H]3c4ccc(O)cc4CC[C@H]3[C@@H]1CCC2=O | 120% (inactive) | 63.4% (inactive) | 91.8% (inactive) | 4.7% (inactive) | 87.1 | 91.8 | -1.56% (inactive) | 0.5% (inactive)
c1ccc2c(SCc3cn4cccnc4n3)ncnc2c1 | 108% (inactive) | 99.9% (inactive) | 88.4% (inactive) | 10.4% (inactive) | 78 | 88.4 | -4.8% (inactive) | -3.82% (inactive)
C(=N/n1c2ccccc2c2ccccc21)/c1ccco1 | 81% (inactive) | 77.9% (inactive) | 86.5% (inactive) | -3.11% (inactive) | 89.6 | 86.5 | -5.19% (inactive) | 0.49% (inactive)
O=C(Nc1ccc(NC(=O)c2ccco2)nc1)c1cccnc1 | 102% (inactive) | 121% (inactive) | 88.7% (inactive) | -1.89% (inactive) | 90.6 | 88.7 | -7.4% (inactive) | 0.65% (inactive)
CCNc1ccc(S(=O)(=O)C(F)(F)F)cc1NC(=O)C12CCC(CC1)C2 | 102% (inactive) | 102% (inactive) | 92.3% (inactive) | -3.33% (inactive) | 95.7 | 92.3 | 1.78% (inactive) | 2% (inactive)
COC(=O)c1c(NC(=O)CSc2nnnn2C)sc(C)c1C | 96% (inactive) | 84.9% (inactive) | 92.5% (inactive) | 4.44% (inactive) | 88.1 | 92.5 | 0.14% (inactive) | -2% (inactive)
COCCn1nnnc1CN1CCC(Cc2ccccc2)CC1 | 134% (inactive) | 102% (inactive) | 95.3% (inactive) | 5.17% (inactive) | 90.1 | 95.3 | -3.84% (inactive) | 4.68% (inactive)
Cc1nc2ncnn2c(C)c1CCC(=O)NCCCN1CCN(c2cccc(Cl)c2)CC1 | 78% (inactive) | 76.4% (inactive) | 96.5% (inactive) | 6.44% (inactive) | 90.1 | 96.5 | -2.21% (inactive) | -3.77% (inactive)
